Key:
A549 = test: Growth inhibition of human A549 cells; format: functional
IGROV-1 = test: Growth inhibition of human IGROV1 cells; format: functional
DMS-273 = test: Growth inhibition of human DMS273 cells; format: functional
NCI-H226 = test: Growth inhibition of human NCI-H226 cells; format: functional
ACHN = test: Growth inhibition of human ACHN cells; format: functional
SN12C = test: Growth inhibition of human SN12C cells; format: functional
Outline: (§1)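 Tested at the NCI in its human disease-oriented in vitro screen of 60 tumour cell lines, following the Monks et al. methods. Activity is expressed as GI50, given as log molar values.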

HCT-116 = test: Growth inhibition of human HCT116 cells; format: functional
U-251 = test: Growth inhibition of human U251 cells; format: functional; outline: as §1
SF-539 = test: Growth inhibition of human SF539 cells; format: functional; outline: as §1
SW-620 = test: Growth inhibition of human SW620 cells; format: functional; outline: as §1
SR = test: Growth inhibition of human SR cells; format: functional; outline: as §1
SK-MEL-2 = test: Growth inhibition of human SK-MEL-2 cells; format: functional; outline: as §1
786-0 = test: Growth inhibition of human 786-0 cells; format: functional
RXF 393 = test: Growth inhibition of human […] cells; format: functional
[1] = Growth inhibition of human RPMI8266 cells; format: functional
HT-29 = test: Growth inhibition of human HT29 cells; format: functional
CCRF-CEM = test: Growth inhibition of human CCRF-CEM cells; format: functional
NCI-H322M = test: Growth inhibition of human NCI-H322M cells; format: functional
SNB-19 = test: Growth inhibition of human SNB19 cells; format: functional; outline: as §1
HCC 2998 = test: Growth inhibition of human HCC2998 cells; format: functional
Malme-3M = test: Growth inhibition of human MALME-3M cells; format: functional
KM12 = test: Growth inhibition of human KM12 cells; format: functional
HOP-92 = test: Growth inhibition of human HOP92 cells; format: functional
[2] = Growth inhibition of human OVACR4 cells; format: functional
SK-MEL-5 = test: Growth inhibition of human SK-MEL-5 cells; format: functional; outline: as §1
[3] = Growth inhibition of human HL60(TB) cells; format: functional, HL-60(TB); conditions: HL-60
KM-20L2 = test: Growth inhibition of human KM20L2 cells; format: functional
LOX IMVI = test: Growth inhibition of human LOX IMVI cells; format: functional
NCI-H522 = test: Growth inhibition of human NCI-H522 cells; format: functional
HCT-15 = test: Growth inhibition of human HCT15 cells; format: functional
SK-MEL-28 = test: Growth inhibition of human SK-MEL-28 cells; format: functional; outline: as §1
DLD-1 = test: Growth inhibition of human DLD1 cells; format: functional
HOP-18 = test: Growth inhibition of human HOP18 cells; format: functional
NCI-H460 = test: Growth inhibition of human NCI-H460 cells; format: functional
K562 = test: Growth inhibition of human K562 cells; format: functional
XF498 = test: Growth inhibition of human XF498 cells; format: functional; outline: as §1
UO-31 = test: Growth inhibition of human UO31 cells; format: functional; outline: as §1
SNB-75 = test: Growth inhibition of human SNB75 cells; format: functional; outline: as §1
TK-10 = test: Growth inhibition of human TK10 cells; format: functional; outline: as §1
COLO 205 = test: Growth inhibition of human COLO205 cells; format: functional
SF-268 = test: Growth inhibition of human SF268 cells; format: functional; outline: as §1
[4] = Growth inhibition of human OVACR5 cells; format: functional
M14 = test: Growth inhibition of human M14 cells; format: functional
HOP-62 = test: Growth inhibition of human HOP62 cells; format: functional
SK-OV-3 = test: Growth inhibition of human SK-OV-3 cells; format: functional; outline: as §1
UACC-62 = test: Growth inhibition of human UACC62 cells; format: functional; outline: as §1
[5] = Growth inhibition of human LXFL529 cells; format: functional; conditions: LXFL 529
[6] = Growth inhibition of human DMS144 cells; format: functional
[7] = Growth inhibition of human […] cells; format: functional
[8] = Growth inhibition of human OVACR8 cells; format: functional
M19-MEL = test: Growth inhibition of human M19-MEL cells; format: functional

In the case of `COc1cc(C)cc2c1[nH]c1ccccc12` [MURRAYAFOLINE A], the GI50 (A549) is reported as 1.15 µM, the GI50 (IGROV-1) is reported as 14.8 µM and the GI50 (DMS-273) is reported as 7.76 µM. The GI50 (NCI-H226) was 8.51 µM, the GI50 (ACHN) was 23.4 µM and the GI50 (SN12C) was 14.1 µM. The GI50 (HCT-116) was 11.5 µM, the GI50 (U-251) was 10.5 µM and the GI50 (SF-539) was 6.03 µM. For the same compound, the GI50 (SW-620) was 8.32 µM, the GI50 (SR) was 10.2 µM and the GI50 (SK-MEL-2) was 7.41 µM. It also gave a GI50 (786-0) of 9.33 µM, a GI50 (RXF 393) of 9.33 µM and a GI50 [1] of 8.71 µM. It also gave a GI50 (HT-29) of 7.76 µM, a GI50 (CCRF-CEM) of 15.5 µM and a GI50 (NCI-H322M) of 12.9 µM. The GI50 (SNB-19) was 25.1 µM, the GI50 (HCC 2998) was 14.8 µM and the GI50 (Malme-3M) was 8.13 µM. It also gave a GI50 (KM12) of 8.13 µM, a GI50 (HOP-92) of 23.4 µM and a GI50 [2] of 25.1 µM. For the same compound, the GI50 (SK-MEL-5) was 9.12 µM, the GI50 [3] was 6.92 µM and the GI50 (KM-20L2) was 7.59 µM. The GI50 (LOX IMVI) was 12.6 µM, the GI50 (NCI-H522) was 4.27 µM and the GI50 (HCT-15) was 7.41 µM. For the same compound, the GI50 (SK-MEL-28) was 16.2 µM, the GI50 (DLD-1) was 10.5 µM and the GI50 (HOP-18) was 0.288 µM. The GI50 (NCI-H460) was 7.76 µM, the GI50 (K562) was 25.1 µM and the GI50 (XF498) was 22.4 µM. The GI50 (UO-31) was 15.1 µM, the GI50 (SNB-75) was 25.1 µM and the GI50 (TK-10) was 25.1 µM. It also gave a GI50 (COLO 205) of 12.3 µM, a GI50 (SF-268) of 14.5 µM and a GI50 [4] of 24.5 µM. The GI50 (M14) was 7.24 µM, the GI50 (HOP-62) was 6.31 µM and the GI50 (SK-OV-3) was 20.9 µM. The GI50 (UACC-62) was 15.1 µM, the GI50 [5] was 18.2 µM and the GI50 [6] was 9.55 µM. For the same compound, the GI50 [7] was 8.91 µM, the GI50 [8] was 7.41 µM and the GI50 (M19-MEL) was 18.2 µM.

— ChEMBL document CHEMBL1142636 (2000)
